Source: ChEMBL document CHEMBL1129647, “Targeting delavirdine/atevirdine resistant HIV-1: identification of (alkylamino)piperidine-containing bis(heteroaryl)piperazines as broad spectrum HIV-1 reverse transcriptase inhibitors” (J Med Chem, 1996)
pIC50, pKi: −log10 of the molar value.

What was measured:
[1] = biological target: T1, Human immunodeficiency virus type 1 reverse transcriptase (Human immunodeficiency virus 1, UniProt Q72547, P236L)
[2] = biological target: T2, Human immunodeficiency virus type 1 reverse transcriptase (Human immunodeficiency virus 1, UniProt Q72547, Y181C)
[3] = test system: Human immunodeficiency virus 1; experiment: Concentration required to inhibit P24 production by 90% against L-697661 of HIV-1 IIIB (Y181C); format: functional
[4] = test system: Human immunodeficiency virus 1; experiment: Concentration required to inhibit P24 production by 90% against U-90,152 of HIV-1 MF (P236L); format: functional
[5] = biological target: T3, Human immunodeficiency virus type 1 reverse transcriptase (Human immunodeficiency virus 1, UniProt Q72547)
[6] = test system: Human immunodeficiency virus 1; experiment: Concentration required to inhibit P24 production by 90% against U-90,152 of HIV-1 IIIB (L100I, M230L); format: functional
[7] = Clearance at an iv dose of 15 mg/Kg and po dose of 30 mg/Kg; format: ADME, organism-based; conditions: in vivo
Summary of the method: (§1)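 Male Sprague-Dawley rats, fasted, dosed iv and po in a crossover design with a 1 week washout between treatments (N = 3). Compound was given as a solution in propylene glycol/water (80/20, v/v) acidified with a molar excess of methanesulfonic acid. Values are the iv clearance and the absolute oral bioavailability.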

[8] = Bioavailability (dose 15 mg/kg i.v. and 30 mg/kg p.o.); format: ADME, organism-based; conditions: in vivo, po
Summary of the method: as §1

[9] = test system: Human immunodeficiency virus 1; experiment: Concentration required to inhibit P24 production by 90% against L-697,661 of HIV-1IIIB(Y181c); format: functional
[10] = test system: Human immunodeficiency virus 1; experiment: Concentration required to inhibit P24 production by 90% against U-90,152 of HIV-1 MF(P236L); format: functional
[11] = Bioavailability at an iv dose of 15.6 mg/Kg and po dose of 31.2 mg/Kg; format: ADME, organism-based; conditions: rat, in vivo, read-out: Bioavailabiility
Summary of the method: as §1

[12] = Clearance at an iv dose of 15.6 mg/Kg and po dose of 31.2 mg/Kg; format: ADME, organism-based; conditions: rat, in vivo
Summary of the method: as §1

[13] = Bioavailability at an iv dose of 15 mg/Kg and po dose of 29.1 mg/Kg; format: ADME, organism-based; conditions: in vivo, read-out: Bioavailabiility
Summary of the method: as §1

[14] = biological target: T1, Human immunodeficiency virus type 1 reverse transcriptase; experiment: Compound was tested for inhibition of HIV-1 P236L reverse transcriptase using dTTP as substrate
[15] = biological target: T3, Human immunodeficiency virus type 1 reverse transcriptase; experiment: Compound was tested for inhibition of HIV-1 WT reverse transcriptase using dTTP as substrate
[16] = test system: Human immunodeficiency virus 1; experiment: In vitro inhibition of recombinant HIV-1 IIIB mutant WT; format: functional, organism-based
[17] = biological target: T3, Human immunodeficiency virus type 1 reverse transcriptase; experiment: Compound was tested for inhibition of HIV-1 WT reverse transcriptase using poly(rA)300:oligo(dT)10 as substrate
[18] = biological target: T2, Human immunodeficiency virus type 1 reverse transcriptase; experiment: Compound was tested for inhibition of HIV-1 Y181C cell line using poly(rA)300:oligo(dT)10 as substrate
Summary of the method: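 Kinetic inhibition study on homodimeric recombinant HIV-1 RTs (WT, P236L, Y181C), varying dTTP or poly(rA):(dT)10 template:primer. Base assay: 28 °C, 10 min, pH 8.3 Tris-HCl, 10 mM MgCl2, 60 mM NaCl, 2 mM DTT, 0.05% NP-40, [3H]TTP incorporation. TCA-precipitated product collected on glass fibre filters and counted. Ki values derived.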

[19] = biological target: T1, Human immunodeficiency virus type 1 reverse transcriptase; experiment: Compound was tested for inhibition of HIV-1 P236L reverse transcriptase using poly(rA)300:oligo(dT)10 as substrate
[20] = biological target: T2, Human immunodeficiency virus type 1 reverse transcriptase; experiment: Compound was tested for inhibition of HIV-1 Y181C reverse transcriptase using dTTP as substrate
[21] = test system: Human immunodeficiency virus 1; experiment: In vitro inhibition of recombinant HIV-1 IIIB mutant Y181C; format: functional, organism-based
[22] = test system: Human immunodeficiency virus 1; experiment: In vitro inhibition of recombinant HIV-1 IIIB mutant P236L; format: functional, organism-based

| SMILES | pIC50 [1] | pIC50 [2] | IC90 [3] [nM] | IC90 [4] [nM] | pIC50 [5] | IC90 [6] [nM] | also measured |
| --- | --- | --- | --- | --- | --- | --- | --- |
| CN(c1ncccc1NC1CC1)C1CCN(C(=O)c2cc3cc(NS(C)(=O)=O)ccc3[nH]2)CC1 | 6.68 | 6.55 | 4400 | > 10000 | 7.05 |  |  |
| CCN(c1nc(F)ccc1NC(C)C)C1CCN(C(=O)c2cc3cc(NS(C)(=O)=O)ccc3[nH]2)CC1 | 6.27 | 6.06 | 140 | 300 | 6.34 | 110 |  |
| CCNc1cccnc1N(CC)C1CCN(C(=O)c2cc3cc(NS(=O)(=O)N4CCN(C)CC4)ccc3[nH]2)CC1 | 6.36 | 5.95 |  |  | 6.62 |  |  |
| CCCNc1cccnc1N(CC)C1CCN(C(=O)c2cc3cc(NS(C)(=O)=O)ccc3[nH]2)CC1 | 6.55 | 6.35 | 140 | 400 | 6.89 |  |  |
| CCNc1cccnc1N(CC)C1CCN(C(=O)c2cc3cc(NC(=O)N4CCN(C)CC4)ccc3[nH]2)CC1 | 6.62 | 5.91 |  |  | 6.85 |  |  |
| CCN(c1ncccc1NC(C)(C)C)C1CCN(C(=O)c2cc3cc(NS(=O)(=O)N4CCN(C)CC4)ccc3[nH]2)CC1 | 5.90 | 5.74 | < 30 | 340 | 6.10 | 140 | clearance ([7]; rat): 73.7 mL/min/kg; bioavailability ([8]; rat): 32% |
| CCNc1cccnc1N(C(C)C)C1CCN(C(=O)c2cc3cc(NS(C)(=O)=O)ccc3[nH]2)CC1 | 5.59 | 5.44 |  |  | 6.42 |  |  |
| CCc1cc(NCc2nc3c(Cl)ccc(Cl)c3o2)c(O)nc1C [L-697661] | 6.96 | < 4.22 | > 10000 | 430 | 6.10 | 4000 |  |
| CN(c1ncccc1NC1(C)CC1)C1CCN(C(=O)c2cc3cc(NS(C)(=O)=O)ccc3[nH]2)CC1 | 5.84 | 6.43 | 2300 | > 300 | 6.80 |  |  |
| CCC(C)(C)Nc1cccnc1N(C)C1CCN(C(=O)c2cc3cc(NS(C)(=O)=O)ccc3[nH]2)CC1 | 5.48 | 6.28 |  |  | 6.46 |  |  |
| CCCN(c1ncccc1NC(C)C)C1CCN(C(=O)c2cc3cc(NS(C)(=O)=O)ccc3[nH]2)CC1 | 6.62 | 6.21 | 60 | 220 | 6.62 |  |  |
| CCN(c1nc(Cl)ccc1NC(C)(C)C)C1CCN(C(=O)c2cc3cc(NS(C)(=O)=O)ccc3[nH]2)CC1 | 5.82 | 5.52 |  |  | 5.99 |  | IC90 [9]: > 300 nM; IC90 [10]: 240 nM |
| CCNc1cccnc1N(CC)C1CCN(C(=O)c2cc3cc(NS(=O)(=O)C(C)C)ccc3[nH]2)CC1 | 6.48 | 6.18 |  |  | 6.35 |  |  |
| CCN(c1nc(F)ccc1NC(C)(C)C)C1CCN(C(=O)c2cc3cc(NS(=O)(=O)N4CCN(C)CC4)ccc3[nH]2)CC1 | 5.96 | 5.68 | 150 | 290 | 6.08 | 290 | clearance ([7]; rat): 61 mL/min/kg; bioavailability ([8]; rat): 54% |
| CC(C)Nc1cccnc1N(C)C1CCN(C(=O)c2cc3ccc(OCCOCCOCCO)cc3[nH]2)CC1 | 6.39 | 6.11 |  |  | 6.52 |  |  |
| CCCN(c1ncccc1NC(C)(C)C)C1CCN(C(=O)c2cc3cc(NS(C)(=O)=O)ccc3[nH]2)CC1 | 5.84 | 5.61 | 30 | 320 | 6.32 | 110 |  |
| CC(C)Nc1ccnnc1N(C)C1CCN(C(=O)c2cc3cc(NS(C)(=O)=O)ccc3[nH]2)CC1 | 5.34 | 5.88 |  |  | 6.13 |  | bioavailability [11]: 0%; clearance [12]: 40 mL/min/kg |

| SMILES | pIC50 [1] | pIC50 [2] | IC90 [3] [nM] | IC90 [4] [nM] | pIC50 [5] | IC90 [6] [nM] | also measured |
| --- | --- | --- | --- | --- | --- | --- | --- |
| CCNc1cccnc1N(CC)C1CCN(C(=O)c2cc3cc(NS(C)(=O)=O)ccc3[nH]2)CC1 | 6.27 | 6.06 | 180 | 310 | 6.34 | 80 | clearance ([7]; rat): 66.6 mL/min/kg; bioavailability ([8]; rat): 2.8% |
| CCN(c1ncccc1NC(C)C)C1CCN(C(=O)c2cc3cc(NS(C)(=O)=O)ccc3[nH]2)CC1 | 6.70 | 6.40 |  |  | 6.60 |  |  |
| CCN(c1ncccc1NC(C)C)C1CCN(C(=O)c2cc3cc(NC(=O)N4CCN(C)CC4)ccc3[nH]2)CC1 | 6.74 | 6.39 | 50 | 240 | 6.85 | 110 | clearance ([7]; rat): 50 mL/min/kg; bioavailability ([8]; rat): 21.3% |
| CC(C)Nc1cccnc1N(C1CC1)C1CCN(C(=O)c2cc3ccccc3[nH]2)CC1 | 6.23 | 5.64 |  |  | 6.15 |  |  |
| CC(C)Nc1cccnc1N(C)C1CCN(C(=O)c2cc3ccc(CO)cc3[nH]2)CC1 | 6.43 | 6.31 |  |  | 6.77 |  |  |
| CN(c1ncccc1NC(C)(C)C)C1CCN(C(=O)c2cc3cc(NS(C)(=O)=O)ccc3[nH]2)CC1 |  |  | 220 | 5400 |  | 830 | bioavailability [13]: 44% |
| CCN(c1ncccc1NC(C)(C)C)C1CCN(C(=O)c2cc3cc(NC(=O)N4CCN(C)CC4)ccc3[nH]2)CC1 | 6.43 | 6.21 | 50 | 160 | 6.66 | 160 | clearance ([7]; rat): 61 mL/min/kg; bioavailability ([8]; rat): 35.1% |
| CCCN(c1ncccc1NC(C)C)C1CCN(C(=O)c2cc3cc(NC(=O)N4CCN(C)CC4)ccc3[nH]2)CC1 | 6.40 | 6.07 |  |  | 6.72 |  |  |
| CCCN(c1ncccc1NCC)C1CCN(C(=O)c2cc3cc(NS(C)(=O)=O)ccc3[nH]2)CC1 | 6.28 | 6.02 |  |  | 6.82 |  |  |
| CCN(c1ncccc1NC(C)C)C1CCN(C(=O)c2cc3cc(NS(=O)(=O)N4CCN(C)CC4)ccc3[nH]2)CC1 | 6.24 | 6.11 | 170 | 300 | 6.42 |  | clearance ([7]; rat): 89 mL/min/kg; bioavailability ([8]; rat): 8% |
| CCN(c1nc(F)ccc1NC(C)(C)C)C1CCN(C(=O)c2cc3cc(NC(=O)N4CCN(C)CC4)ccc3[nH]2)CC1 |  |  | 130 | 160 |  | 140 | pKi [14]: 5.69; pKi [15]: 5.90; pIC50 [16]: 6.68; pKi [17]: 5.79; pKi [18]: 5.52; pKi [19]: 5.76; pKi [20]: 5.59; clearance [7]: 16 mL/min/kg; pIC50 [21]: 6.10; bioavailability ([8]; eutheria): 42%; pIC50 [22]: 6.37 |
| CC(C)Nc1ccc(Cl)nc1N(C)C1CCN(C(=O)c2cc3cc(NS(C)(=O)=O)ccc3[nH]2)CC1 | 5.77 | 5.67 |  |  | 6.44 |  |  |
| CCNc1cccnc1N(CC)C1CCN(C(=O)c2cc3cc(NS(=O)(=O)CC)ccc3[nH]2)CC1 | 6.59 | 6.32 |  |  | 6.40 |  |  |
| CCN(c1nc(F)ccc1NC(C)(C)C)C1CCN(C(=O)c2cc3cc(NS(C)(=O)=O)ccc3[nH]2)CC1 | 5.98 | 5.97 | < 30 | 220 | 6.14 | 120 | clearance ([7]; rat): 27 mL/min/kg; bioavailability ([8]; rat): 17.1% |
| CN(c1nc(F)ccc1NC(C)(C)C)C1CCN(C(=O)c2cc3cc(NS(C)(=O)=O)ccc3[nH]2)CC1 | 5.72 | 6.14 | 440 | 2600 | 6.28 | 1600 |  |
| CN(c1ncccc1NCC1CC1)C1CCN(C(=O)c2cc3cc(NS(C)(=O)=O)ccc3[nH]2)CC1 | 4.84 | 5.54 |  |  | 6.28 |  |  |
